Laboratory results from ChEMBL document CHEMBL4477183, “Antimicrobial Peptide from the Wild Bee Hylaeus signatus Venom and Its Analogues: Structure-Activity Study and Synergistic Effect with Antibiotics” (J Nat Prod, 2016).

Columns and labels:
Staphylococcus aureus [1] = assay: Antimicrobial activity against Staphylococcus aureus clinical isolates from Liberec regional hospital assessed as reduction in bacterial growth after 20 hrs by […]; type: functional
Method in brief: (§1)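 Broth microdilution in LB (YPG for C. albicans) with 2-fold serial dilutions, final 0.1–100 μM. Mid-log cells grown 3–5 h at 37 °C were added at about 5 × 10^5 cfu/mL, then incubated 20 h at 37 °C with shaking. A540 was read every 15 min to build growth curves. Medium with cells served as growth control; at least three runs in duplicate.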

Staphylococcus aureus [2] = assay: Antimicrobial activity against Staphylococcus aureus clinical isolates from university hospital in Motol assessed as reduction in bacterial growth after 20 hrs by drop diffusion test; type: functional
Escherichia coli = assay: Antimicrobial activity against Escherichia coli assessed as reduction in bacterial growth after 20 hrs by […]; type: functional; method in brief: as §1
Pseudomonas aeruginosa [3] = assay: Antimicrobial activity against Pseudomonas aeruginosa 5482 assessed as reduction in bacterial growth after 20 hrs […]; type: functional; details: Pseudomonas aeruginosa, 5482, 20 h; method in brief: as §1
Pseudomonas aeruginosa [4] = assay: Antimicrobial activity against Pseudomonas aeruginosa clinical isolates assessed as reduction in bacterial growth after 20 hrs by […]; type: functional; method in brief: as §1
[5] = Hemolytic activity in human type RBC after 1 hr; type: ADME, cell-based, Erythrocyte; details: red blood cells (erythrocytes), read-out: LC50
Method in brief: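 Peptides at 2.5–400 μM were incubated with a 4% suspension of human erythrocytes in physiological solution for 1 h at 37 °C, then centrifuged at 250g for 5 min; supernatant A540 was read. Saline-treated cells gave 0% lysis and 0.2% Triton X-100 gave 100%. LC50 is the concentration lysing 50% of cells; duplicates in at least two independent experiments.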

Candida albicans = assay: Antifungal activity against Candida albicans assessed as reduction in fungal growth after 20 hrs by […]; type: functional; method in brief: as §1
Micrococcus luteus = assay: Antimicrobial activity against Micrococcus luteus assessed as reduction in bacterial growth after 20 hrs by […]; type: functional; method in brief: as §1
Bacillus subtilis = assay: Antimicrobial activity against Bacillus subtilis assessed as reduction in bacterial growth after 20 hrs by […]; type: functional; method in brief: as §1
Staphylococcus aureus [6] = assay: Antimicrobial activity against Staphylococcus aureus clinical isolates assessed as FIC index in presence of amoxicillin after 20 hrs by drop diffusion test; type: functional
Pseudomonas aeruginosa [7] = assay: Antimicrobial activity against Pseudomonas aeruginosa clinical isolates assessed as FIC index in presence of tetracycline after 20 hrs by drop diffusion test; type: functional
Pseudomonas aeruginosa [8] = assay: Antimicrobial activity against Pseudomonas aeruginosa clinical isolates assessed as FIC index in presence of rifampicin after 20 hrs by drop diffusion test; type: functional
Staphylococcus aureus [9] = assay: Antimicrobial activity against Staphylococcus aureus 6271 assessed as reduction in bacterial growth after 20 hrs by broth microdilution assay; details: Staphylococcus aureus, 6271, 20 h
[10] = tested on: Staphylococcus epidermidis; assay: Antimicrobial activity against Staphylococcus epidermidis assessed as reduction in bacterial growth after 20 hrs by broth microdilution assay
Pseudomonas aeruginosa [11] = assay: Ratio of MIC for Pseudomonas aeruginosa to PC50 for induction of permeabilization in Pseudomonas aeruginosa; type: functional
Method in brief: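 PC50: washed 10^8 cfu/mL cells in PBS pH 7 with PI 10 μg/mL, peptide 0.31–80 μM, 90 min at 37 °C dark, fluorescence 544/620 nm as % of 4 μM octenidine, interpolated from log-concentration curve.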

Staphylococcus aureus [12] = assay: Antimicrobial activity against Staphylococcus aureus clinical isolates from Liberec regional hospital assessed as reduction in bacterial growth after 20 hrs by broth microdilution assay

Substance | MIC (Staphylococcus aureus [1]) | MIC (Staphylococcus aureus [2]) | MIC (Escherichia coli) | MIC (Pseudomonas aeruginosa [3]) | MIC (Pseudomonas aeruginosa [4]) | HC50 at 1 h [5] | MIC (Candida albicans) | MIC (Micrococcus luteus) | MIC (Bacillus subtilis) | fractional inhibitory concentration index (FICI) (Staphylococcus aureus [6]) | fractional inhibitory concentration index (FICI) (Pseudomonas aeruginosa [7]) | fractional inhibitory concentration index (FICI) (Pseudomonas aeruginosa [8]) | MIC (Staphylococcus aureus [9]) | MIC [10] | Ratio (Pseudomonas aeruginosa [11]) | MIC (Staphylococcus aureus [12])
H-GILSSLWKKLKKIIAK-NH2 | 2 µM | 5 µM | 3.4 µM | 5.3 µM | 8.8 µM | 197 µM | 11 µM | ≤ 3 µM | ≤ 7 µM | 0.56 | 0.65 | 0.44 | 5.3 µM | 2 µM |  | 
H-GILSSLWKKLKKWIAK-NH2 |  | 2 µM | 2.5 µM | 13 µM | 24 µM | 57 µM | 13 µM | ≤ 3 µM | ≤ 7 µM | 0.58 | 0.42 | 0.29 | 2.5 µM | 1.6 µM | 19 | 1.8 µM
H-GILSSWLKKLKKIIAK-NH2 | 6.6 µM | 16 µM | 11 µM | 4 µM | 5.9 µM | > 400 µM | 17 µM | ≤ 3 µM | ≤ 7 µM | 0.37 | 0.65 | 0.4 | 16 µM | 2 µM |  | 
H-GIMSSLMKKLKKIIKK-NH2 |  | 65 µM | 22 µM | 7.1 µM | 9.9 µM | > 400 µM | 6.3 µM | ≤ 3 µM | ≤ 7 µM | 0.17 | 0.63 | 0.36 | 54 µM | 1.7 µM |  | 18 µM
H-GKLSSLWKKLKKIIAK-NH2 |  | 27 µM | 20 µM | 6.8 µM | 19 µM | > 400 µM | 34 µM | ≤ 3 µM | ≤ 7 µM | 0.25 | 0.54 | 0.29 | 26 µM | 2.5 µM |  | 11 µM
H-KILSSLLKKLKKIIAK-NH2 | 5.5 µM | 10 µM | 16 µM | 5 µM | 16 µM | 364 µM | 25 µM | ≤ 3 µM | ≤ 7 µM | 0.29 | 0.71 | 0.26 | 32 µM | 1.4 µM |  | 
